The test system of data set [1] is Mus musculus. Kind of data set: Inhibition of PTEN expression in Balb/C mouse adipose tissue assessed as increase in mRNA levels at 8.25 mg/kg, ip administered thrice a week for 2 weeks measured 48 hrs after last dose by […]. It counts as functional, organism-based. Also noted: dose 8.25 mg/kg. The method in brief:
(§1)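 Male Balb/c mice, n=4 per group, dosed i.p. in PBS and sacrificed 48 h after last dose. Liver, kidney and adipose tissue homogenised at once in 4 M guanidine isothiocyanate, 25 mM EDTA, 50 mM Tris-HCl pH 6. RNA purified on columns and run by fluorescence-based quantitative RT-PCR. Target transcript levels normalised to cyclophilin A and expressed relative to saline-treated controls.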

For data set [2], the system named is Mus musculus. Kind of data set: Inhibition of PTEN expression in Balb/C mouse kidney assessed as increase in mRNA levels at 33 mg/kg, ip administered as single dose measured 48 hrs after last dose […]. Also noted: dose 33 mg/kg. It is filed as functional, organism-based. The method in brief:
as §1

Data set [3] relates to Mus musculus. Kind of data set: Acute toxicity in Balb/C mouse assessed as reduction in body weight at 8.5 mg/kg, ip administered thrice a week for 2 weeks measured 48 hrs after last dose. It counts as organism-based. Also noted: dose 8.5 mg/kg, route intraperitoneal. The following applies: in vivo. An outline of the steps: (§2)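 Male Balb/c mice aged 6–8 weeks, n=4 per group, dosed i.p. with compound suspended in PBS and filter sterilized, 10 ul/g body weight. Body weight tracked throughout the live phase. Under isoflurane anaesthesia, terminal cardiac-puncture bleed; serum taken for transaminases and other chemistries. Sacrifice by cervical dislocation 48 h after last dose, with liver and spleen weighed at necropsy. Kidneys examined by histopathology.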

For data set [4], the system named is Mus musculus. Kind of data set: Acute toxicity in Balb/C mouse assessed as necrosis in kidney at 33 mg/kg, ip administered thrice a week for 2 weeks measured 48 hrs after last dose. To be noted: in vivo. Also noted: dose 33 mg/kg, route intraperitoneal. It counts as organism-based. The method in brief:
as §2

In data set [5] the test system is Mus musculus. Kind of data set: Inhibition of PTEN expression in Balb/C mouse liver assessed as increase in mRNA levels at 8.25 mg/kg, ip administered thrice a week for 2 weeks measured 48 hrs after last dose […]. Also noted: dose 8.25 mg/kg. It counts as functional, organism-based. The method in brief:
as §1

In data set [6] the test system is Mus musculus. As to the kind of experiment: Acute toxicity in Balb/C mouse assessed as reduction in body weight at 33 mg/kg, ip administered thrice a week for 2 weeks measured 48 hrs after last dose. Also noted: dose 33 mg/kg, route intraperitoneal. To be noted: in vivo. It is filed as organism-based. An outline of the steps: as §2
In data set [7] the test system is Mus musculus. Kind of data set: Acute toxicity in Balb/C mouse assessed as necrosis in kidney at 8.5 mg/kg, ip administered thrice a week for 2 weeks measured 48 hrs after last dose. The following applies: in vivo. Also noted: dose 8.5 mg/kg, route intraperitoneal. It is filed as organism-based. An outline of the steps:
as §2

Data set [8] deals with Mus musculus. Kind of data set: Inhibition of PTEN expression in Balb/C mouse kidney assessed as increase in mRNA levels at 8.25 mg/kg, ip administered thrice a week for 2 weeks measured 48 hrs after last dose […]. It counts as functional, organism-based. Also noted: dose 8.25 mg/kg. The method in brief: as §1

The source made the active and inactive calls. The rule behind the calls is not given here.

Consider `Cc1cn(CC(=O)N(CCNC(=O)CN(CCNC(=O)[C@H](CCCCN)N(CCNC(=O)CNC(=O)[C@@H](CCCCN)NC(=O)[C@@H](CCCCN)NC(=O)[C@@H](C)NC(=O)[C@@H](CC(C)C)NC(=O)[C@@H](CCCCN)NC(=O)[C@@H](CC(C)C)NC(=O)[C@@H](C)NC(=O)[C@@H](C)NC(=O)[C@@H](CCCCN)NC(=O)[C@@H](CC(C)C)NC(=O)[C@@H](CC(C)C)NC(=O)[C@@H](CCCCN)NC(=O)[C@H](N)CCCCN)C(=O)Cn2cc(C)c(=O)[nH]c2=O)C(=O)Cn2ccc(N)nc2=O)CC(=O)NCCN(CC(=O)NCCN(CC(=O)NCCN(CC(=O)NCCN(CC(=O)NCCN(CC(=O)NCCN(CC(=O)NCCN(CC(=O)NCCN(CC(=O)NCCN(CC(=O)NCCN(CC(=O)NCCN(CC(=O)NCCN(CC(=O)NCCN(CC(=O)N[C@@H](CCCCN)C(N)=O)C(=O)Cn2cnc3c(N)ncnc32)C(=O)Cn2ccc(N)nc2=O)C(=O)Cn2cnc3c(N)ncnc32)C(=O)Cn2cc(C)c(=O)[nH]c2=O)C(=O)Cn2ccc(N)nc2=O)C(=O)Cn2cc(C)c(=O)[nH]c2=O)C(=O)Cn2cnc3c(N)ncnc32)C(=O)Cn2ccc(N)nc2=O)C(=O)Cn2cnc3c(N)ncnc32)C(=O)Cn2ccc(N)nc2=O)C(=O)Cn2cnc3c(=O)[nH]c(N)nc32)C(=O)Cn2cnc3c(N)ncnc32)C(=O)Cn2ccc(N)nc2=O)c(=O)[nH]c1=O`, for which the result in the data set on Mus musculus [1], in the data set on Mus musculus [2], in the data set on Mus musculus [5] and in the data set with Mus musculus [8] was inactive. For the same compound, the Activity result in the data set with Mus musculus [3], with Mus musculus [4], in the data set on Mus musculus [6] and in the data set on Mus musculus [7] was “Toxic” each time.

The record behind these values is ChEMBL document CHEMBL1155469, “Peptide nucleic acids conjugated to short basic peptides show improved pharmacokinetics and antisense activity in adipose tissue” (J Med Chem, 2010).
